# Results as given in publication PMC3674249 (Nature Communications, 2013).
# “Also recorded” adds a separate entry of the source.
# Key:
# ChEH [1] = conditions: microsomes from rat liver; cited from earlier work
# ChEH [2] = molecular target: T1, ChEH (Homo sapiens, UniProt Q15125+Q9UBM7); assay: ChEH activity in whole MCF-7 cells; format: cell-based; conditions: for ChEH inhibition (in words) / IC50 of ChEH inhibition, fold higher than DDA: MCF-7 cells
# In short: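 Whole MCF-7 cells were grown in RPMI with 5% FBS. Conversion to [14C]-CT was resolved by TLC and quantified by densitometry. IC50 came from dose–response curves, as mean±s.e.m. of three independent experiments.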
# ChEH [3] = molecular target: T2, ChEH (Mus musculus, UniProt O88455+P70245); assay: ChEH activity in murine melanoma B16F10 cells; format: cell-based
# T2 sequence (P70245 1-230): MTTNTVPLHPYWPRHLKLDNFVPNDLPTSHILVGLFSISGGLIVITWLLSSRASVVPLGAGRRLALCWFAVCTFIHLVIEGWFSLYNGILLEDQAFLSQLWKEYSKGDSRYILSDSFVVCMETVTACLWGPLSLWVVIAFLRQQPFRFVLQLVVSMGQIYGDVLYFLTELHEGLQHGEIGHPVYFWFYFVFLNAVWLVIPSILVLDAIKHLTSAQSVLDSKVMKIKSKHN
# T2 sequence (O88455 1-471): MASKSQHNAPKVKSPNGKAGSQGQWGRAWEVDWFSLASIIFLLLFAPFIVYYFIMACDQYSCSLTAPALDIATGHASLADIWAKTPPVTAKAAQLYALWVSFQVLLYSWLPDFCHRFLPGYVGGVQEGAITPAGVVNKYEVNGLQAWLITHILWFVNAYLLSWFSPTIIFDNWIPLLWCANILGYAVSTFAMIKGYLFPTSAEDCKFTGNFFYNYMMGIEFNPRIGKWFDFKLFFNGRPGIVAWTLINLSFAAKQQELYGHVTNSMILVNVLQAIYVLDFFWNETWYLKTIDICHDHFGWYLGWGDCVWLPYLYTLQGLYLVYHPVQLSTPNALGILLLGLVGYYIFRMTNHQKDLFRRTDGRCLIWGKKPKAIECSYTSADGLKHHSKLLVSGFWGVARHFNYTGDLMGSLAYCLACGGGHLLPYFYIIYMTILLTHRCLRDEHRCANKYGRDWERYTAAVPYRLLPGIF
# ChEH [4] = molecular target: T1, ChEH; assay: ChEH activity in human melanoma SK-Mel-28 cells; format: cell-based
# ChEH [5] = molecular target: T2, ChEH; assay: ChEH activity in murine mammary TSA cells; format: cell-based
# rat mEH = molecular target: T3, rat mEH (Rattus norvegicus, UniProt P07687); assay: mEH activity assay; format: biochemical
# T3 sequence (P07687 1-455): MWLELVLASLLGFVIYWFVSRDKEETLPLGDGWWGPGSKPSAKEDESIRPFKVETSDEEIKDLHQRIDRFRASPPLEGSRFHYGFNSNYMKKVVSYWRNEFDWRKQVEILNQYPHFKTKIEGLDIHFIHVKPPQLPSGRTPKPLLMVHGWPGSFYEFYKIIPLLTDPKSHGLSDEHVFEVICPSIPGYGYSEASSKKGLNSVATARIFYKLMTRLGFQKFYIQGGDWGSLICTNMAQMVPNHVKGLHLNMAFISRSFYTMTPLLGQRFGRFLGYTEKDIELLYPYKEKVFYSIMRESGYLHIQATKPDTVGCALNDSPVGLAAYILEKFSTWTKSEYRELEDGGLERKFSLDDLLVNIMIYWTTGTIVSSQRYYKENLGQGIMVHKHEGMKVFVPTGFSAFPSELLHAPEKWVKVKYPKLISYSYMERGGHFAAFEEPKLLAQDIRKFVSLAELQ
# TS/A cells = assay: TS/A cell differentiation in vitro; format: cell-based, mouse; conditions: 24 h
# Human sEH = molecular target: T4, Human sEH (Homo sapiens, UniProt P34913); assay: sEH activity assay; format: biochemical
# T4 sequence (P34913 1-555): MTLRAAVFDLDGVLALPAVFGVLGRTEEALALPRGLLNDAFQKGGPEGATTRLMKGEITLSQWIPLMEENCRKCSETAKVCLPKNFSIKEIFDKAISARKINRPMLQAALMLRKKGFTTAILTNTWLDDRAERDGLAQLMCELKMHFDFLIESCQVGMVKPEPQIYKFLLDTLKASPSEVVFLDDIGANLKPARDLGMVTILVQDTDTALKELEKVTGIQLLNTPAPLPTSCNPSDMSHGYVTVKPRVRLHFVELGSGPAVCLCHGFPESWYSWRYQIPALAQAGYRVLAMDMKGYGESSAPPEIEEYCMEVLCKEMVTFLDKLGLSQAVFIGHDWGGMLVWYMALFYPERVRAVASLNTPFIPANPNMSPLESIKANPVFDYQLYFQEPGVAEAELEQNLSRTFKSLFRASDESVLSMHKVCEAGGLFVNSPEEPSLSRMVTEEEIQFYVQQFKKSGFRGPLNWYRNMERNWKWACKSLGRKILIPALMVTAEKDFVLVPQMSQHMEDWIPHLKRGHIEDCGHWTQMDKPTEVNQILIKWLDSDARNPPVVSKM
# B16F10 melanoma tumours = B16F10 melanoma tumours implanted s.c. into immunocompetent mice; format: in vivo, mouse
# In short: (§1)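 Female mice, 6–8 weeks old, held specific-pathogen-free after 2 weeks quarantine. Strains were C57BL/6 for B16F10 and BALB/c for TS/A. 35,000 exponentially growing cells in 150 μl PBS were implanted s.c. into the flank. Dosing was s.c. every 5 days from implantation day, with a s.c. vehicle control (n=10 per group). Survival was by Kaplan–Meier with log-rank test.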
# ER = assay: ER-dependent transcriptional activity; format: cell-based, human; conditions: MELN cells; for inhibition of luciferase stimulation by E2 (ER antagonism): with 10 nM E2, Tam 1 μM
# TS/A mammary tumours = TS/A mammary tumours implanted s.c. into immunocompetent mice; format: in vivo, mouse
# In short: as §1
# B16F10 cells = assay: B16F10 cell differentiation in vitro; format: cell-based, mouse; conditions: 24 h
# ChEH [6] = molecular target: T1, ChEH; assay: Modality of ChEH inhibition in MCF-7 cell extracts; format: biochemical; conditions: MCF-7 cell extracts, 0.5, 1 and 5 μM DDA; Km increased, Vmax unchanged
# mouse brain homogenate = assay: DDA neosynthesis assay; format: biochemical; conditions: 2 μM [14C]-5,6α-EC, His 0.5–200 μM, 37 °C, 10 min
# [7] = B16F10, treated every 5 days from day of implantation, DDA 0.37 μg kg−1 s.c.
# [8] = TS/A tumours, DDA 3.7 μg kg−1, 30 days
# T1 sequence (Q15125 whole entry): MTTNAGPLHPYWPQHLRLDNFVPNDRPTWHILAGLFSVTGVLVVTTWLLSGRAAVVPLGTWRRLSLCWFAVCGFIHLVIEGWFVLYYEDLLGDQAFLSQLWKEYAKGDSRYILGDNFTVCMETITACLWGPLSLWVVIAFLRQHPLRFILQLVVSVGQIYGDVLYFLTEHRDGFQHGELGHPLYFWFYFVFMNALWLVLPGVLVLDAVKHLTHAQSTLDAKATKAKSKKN
# T1 sequence (Q9UBM7 whole entry): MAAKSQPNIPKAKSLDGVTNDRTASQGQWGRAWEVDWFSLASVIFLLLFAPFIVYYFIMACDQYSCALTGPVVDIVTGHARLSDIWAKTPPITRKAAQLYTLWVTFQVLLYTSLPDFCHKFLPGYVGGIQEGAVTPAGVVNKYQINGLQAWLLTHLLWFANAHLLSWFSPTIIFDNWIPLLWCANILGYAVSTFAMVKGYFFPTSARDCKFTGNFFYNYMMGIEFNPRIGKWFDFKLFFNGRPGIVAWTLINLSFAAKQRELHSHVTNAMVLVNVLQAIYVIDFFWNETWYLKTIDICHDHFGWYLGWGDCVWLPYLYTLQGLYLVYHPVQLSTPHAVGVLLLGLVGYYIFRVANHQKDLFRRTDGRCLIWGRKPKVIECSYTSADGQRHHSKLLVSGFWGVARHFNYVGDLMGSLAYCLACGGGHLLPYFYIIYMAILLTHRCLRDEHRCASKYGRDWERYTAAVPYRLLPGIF
compound,measurement,setting,value
C[C@H](CCCC(C)(C)O)[C@H]1CC[C@H]2[C@@H]3CC=C4C[C@@H](O)CC[C@]4(C)[C@H]3CC[C@]12C [Compound 25-OHCh],ChEH inhibition (in words),ChEH [1],did not inhibit ChEH
same,ChEH inhibition (in words),ChEH [2],unable to inhibit ChEH
"CC(C)CCC[C@@H](C)[C@H]1CC[C@H]2[C@@H]3C[C@@H](NCCc4c[nH]cn4)[C@@]4(O)C[C@@H](O)CC[C@]4(C)[C@H]3CC[C@]12C [DDA, 5α-Hydroxy-6β-[2-(1H-imidazol-4-yl)-ethylamino]-cholestan-3β-ol]",IC50,ChEH [3],252 ± 81 nM
same,IC50,ChEH [4],72 ± 15 nM
same,IC50,ChEH [5],284 ± 70 nM
same,mEH inhibition (in words),rat mEH,did not inhibit these enzymes; also recorded: not an inhibitor
same,increase in ORO staining of neutral lipid droplets vs vehicle,TS/A cells; 1 μM DDA,2.4 fold
same,increase in intracellular triglycerides vs vehicle,TS/A cells; 1 μM DDA,7 fold
same,"MFGE8/lactadherin (immunostaining, flow cytometry)",TS/A cells; 2.5 μM DDA,increased
same,increase in ORO staining of neutral lipid droplets vs vehicle,TS/A cells; 2.5 μM DDA,3 fold
same,increase in intracellular triglycerides vs vehicle,TS/A cells; 2.5 μM DDA,9 fold
same,sEH inhibition (in words),Human sEH,did not inhibit these enzymes; also recorded: not an inhibitor
same,survivors at day 50,B16F10 melanoma tumours; [7],40%
same,tumour growth vs control,B16F10 melanoma tumours; [7],significantly inhibited tumour growth
same,melanin production in tumour sections (Masson–Fontana),"B16F10 melanoma tumours; B16F10 tumours, DDA 3.7 μg kg−1, 23 days",increased production of melanin
same,"intra-tumour immune cell infiltration (CD3, CD11c)","B16F10 melanoma tumours; B16F10 tumours, DDA 3.7 μg/kg, 23 days",increased infiltration of CD3^+ T lymphocytes and CD11c^+ dendritic cells
same,stimulation of luciferase expression (ER agonism),"ER; increasing concentrations, without E2",did not stimulate the expression of luciferase
same,inhibition of luciferase stimulation by E2 (ER antagonism),ER,did not inhibit luciferase stimulation by 17β-estradiol
same,MFGE8/lactadherin expression in tumour sections (immunohistochemistry),TS/A mammary tumours; [8],increased expression of milk fat globule (MFGE8)/lactadherin
same,neutral lipid droplets in tumour sections (ORO),TS/A mammary tumours; [8],increased accumulation of neutral lipid droplets
same,"intra-tumour immune cell infiltration (CD3, CD11c)","TS/A mammary tumours; TS/A tumours, DDA 3.7 μg/kg, 30 days",increased infiltration of CD3^+ T lymphocytes and CD11c^+ dendritic cells
same,animal survival at day 50,"TS/A mammary tumours; TS/A, treated every 5 days from day of implantation, DDA 0.37 μg kg−1 s.c.",60%
same,melanin content,B16F10 cells,increased in a concentration-dependent manner up to 2.5 μM DDA
same,tyrosinase activity,B16F10 cells,increased activity of tyrosinase
same,IC50,ChEH [2],120 ± 20 nM
same,modality of ChEH inhibition,ChEH [6],competitive
CC(C)CCC[C@@H](C)[C@H]1CC[C@H]2[C@@H]3C(=O)C=C4C[C@@H](O)CC[C@]4(C)[C@H]3CC[C@]12C [7-ketocholesterol],ChEH inhibition (in words),ChEH [1],inhibited ChEH in microsomes from rat liver
same,IC50,ChEH [2],5090 ± 1400 nM
same,"IC50 of ChEH inhibition, fold higher than DDA",ChEH [2],42 fold
"CC(C)CCC[C@@H](C)[C@H]1CC[C@H]2[C@@H]3C[C@@H](n4cncc4CCN)[C@@]4(O)C[C@@H](O)CC[C@]4(C)[C@H]3CC[C@]12C [Compound C17, 5α-hydroxy-6β-[5-(2-amino-ethyl)-imidazol-1-yl]-cholestan-3β-ol]",ChEH inhibition (in words),ChEH [3]; B16F10 cells,inactive against ChEH
same,ChEH inhibition (in words),ChEH [4]; SK-Mel-28 cells,inactive against ChEH
same,ChEH inhibition (in words),ChEH [5]; TSA cells,inactive against ChEH
same,ChEH inhibition (in words),ChEH [2],did not inhibit ChEH activity
"NCCc1c[nH]cn1 [His, histamine]",apparent Vmax of DDA formation,mouse brain homogenate,0.12±0.04 pmol per mg protein per min
"CC/C(=C(\c1ccccc1)c1ccc(OCCN(C)C)cc1)c1ccccc1 [Tam, Tamoxifen, reference compound]",inhibition of luciferase stimulation by E2 (ER antagonism),ER,completely inhibited luciferase expression
"CC(C)CCC[C@@H](C)[C@H]1CC[C@H]2[C@@H]3[C@H](O)C=C4C[C@@H](O)CC[C@]4(C)[C@H]3CC[C@]12C [Compound 7α-OHCh, 7α-hydroxycholesterol]",ChEH inhibition (in words),ChEH [1],inhibited ChEH in microsomes from rat liver
same,IC50,ChEH [2],12000 ± 2900 nM
same,"IC50 of ChEH inhibition, fold higher than DDA",ChEH [2],100 fold
